Results taken from ChEMBL document CHEMBL3621103, “Chemical Synthesis and Biological Activities of 20S,24S/R-Dihydroxyvitamin D3 Epimers and Their 1α-Hydroxyl Derivatives” (J Med Chem, 2015).
Calls of active or inactive are those of the source. The calls are words filed in the database; no cut-off is given here.

Assays:
[1] = Antiinflammatory activity in DBA/1 mouse splenocytes assessed as IFNgamma production at 100 nM after 2 hrs by ELISA (reference value: 731 +/- 15 pg/ml); format: functional, Splenocyte
[2] = target: T1, 25-hydroxyvitamin D-1 alpha hydroxylase, mitochondrial (Mus musculus) (UniProt O35084); test: Substrate activity at mouse CYP27B1 assessed as 1alpha-hydroxylation by measuring ratio of Kcat to Km after 2 mins by reverse-phase HPLC analysis
T1 sequence (whole entry): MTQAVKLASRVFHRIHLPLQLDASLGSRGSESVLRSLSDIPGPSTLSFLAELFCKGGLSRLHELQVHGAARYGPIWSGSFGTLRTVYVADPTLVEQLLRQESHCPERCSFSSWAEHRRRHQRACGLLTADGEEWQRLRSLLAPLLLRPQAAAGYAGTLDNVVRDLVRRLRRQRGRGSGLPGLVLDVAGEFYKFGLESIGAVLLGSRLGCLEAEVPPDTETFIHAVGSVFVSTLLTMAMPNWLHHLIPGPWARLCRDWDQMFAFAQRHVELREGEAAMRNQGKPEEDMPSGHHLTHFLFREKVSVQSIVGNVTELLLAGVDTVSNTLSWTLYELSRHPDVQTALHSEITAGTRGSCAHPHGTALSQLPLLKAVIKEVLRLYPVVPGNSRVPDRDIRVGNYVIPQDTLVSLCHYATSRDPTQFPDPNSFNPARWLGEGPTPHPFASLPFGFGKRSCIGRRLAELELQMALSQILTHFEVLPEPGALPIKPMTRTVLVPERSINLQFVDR
Procedure, shortened: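 Substrates incorporated into dioleoylphosphatidylcholine/cardiolipin vesicles over a range of concentrations and incubated 2 min. Products extracted with dichloromethane and quantified by reverse-phase C18 HPLC. Km and kcat from a Michaelis–Menten fit (±SE of fit); kcat/Km expressed per mmol/mol phospholipid.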

[3] = target: T2, Vitamin D3 receptor (Homo sapiens) (UniProt P11473); test: Transactivation of VDR in human HaCaT cells up to 1000 nM after 24 hrs by luciferase reporter gene assay; format: cell-based
T2 sequence (whole entry): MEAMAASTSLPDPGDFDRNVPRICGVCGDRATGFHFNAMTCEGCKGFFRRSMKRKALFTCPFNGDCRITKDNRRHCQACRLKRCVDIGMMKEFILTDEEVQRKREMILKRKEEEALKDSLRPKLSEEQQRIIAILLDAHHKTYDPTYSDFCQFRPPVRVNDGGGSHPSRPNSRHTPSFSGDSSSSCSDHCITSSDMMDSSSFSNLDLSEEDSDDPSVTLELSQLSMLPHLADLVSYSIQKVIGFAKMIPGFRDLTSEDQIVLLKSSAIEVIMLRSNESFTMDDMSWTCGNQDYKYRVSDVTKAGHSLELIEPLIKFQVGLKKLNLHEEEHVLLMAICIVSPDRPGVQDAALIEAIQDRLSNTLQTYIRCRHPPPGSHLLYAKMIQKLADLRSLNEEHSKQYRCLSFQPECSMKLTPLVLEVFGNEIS
Procedure, shortened: (§1)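 Cells were lentivirally transduced with a VDRE-luciferase reporter and selected 1 week with puromycin (1 µg/mL). Seeded at 1000 cells/well in FBS-free medium for 24 h, then treated 24 h with secosteroids in DMSO (0.1% final; 0.1% DMSO as vehicle control). Luciferase read by ONE-Glo. Triplicate per concentration; EC50 reported.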

[4] = target: T2, Vitamin D3 receptor (Homo sapiens); test: Transactivation of VDR in human Caco2 cells up to 1000 nM after 24 hrs by luciferase reporter gene assay; format: cell-based; details: Caco-2; procedure, shortened: as §1
[5] = Upregulation of LAIR-1 expression in DBA/1 mouse splenocytes at 10^-7 M after overnight incubation by flow cytometric analysis (reference value: 973 +/- 95); format: functional, cell-based; details: Splenocyte
Procedure, shortened: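 Splenocytes isolated from DBA/1 mice were cultured overnight with secosteroid at 10−7 M or vehicle control. Cells were stained with fluorochrome-labelled anti-CD4 and anti-LAIR-1 antibodies and analysed by multiparameter flow cytometry, gating on CD4 cells. At least 10 000 cells were counted per sample. Read-out is LAIR-1 mean fluorescence, given as the mean of two separate analyses ± SD.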

Vitamin D3 receptor [6] = target: T3, Vitamin D3 receptor (Homo sapiens, UniProt P11473); test: Transactivation of VDR in human HaCaT cells after 24 hrs by luciferase reporter gene assay; format: cell-based
T3 sequence (P11473 whole entry): T2 sequence (whole entry)

Vitamin D3 receptor [7] = target: T3, Vitamin D3 receptor; test: Transactivation of VDR in human Caco2 cells after 24 hrs by luciferase reporter gene assay; format: cell-based, Caco-2

SMILES | Activity [1] | Ratio [2] | Activity [3] | Activity [4] | Flu intensity [5] | EC50 (Vitamin D3 receptor [6]) | EC50 (Vitamin D3 receptor [7])
C=C1CC[C@H](O)C/C1=C/C=C1\CCC[C@@]2(C)[C@H]1CC[C@@H]2[C@@](C)(O)CC[C@@H](O)C(C)C | 465 pg/mL | 3.9 min⁻¹ | inactive | inactive | 1910 | – | –
C=C1/C(=C\C=C2/CCC[C@]3(C)[C@@H]([C@H](C)OCCC(C)(C)O)CC[C@@H]23)C[C@@H](O)C[C@@H]1O [MAXACALCITOL] | 356 pg/mL | – | – | – | 1510 | 37.9 nM | 40.8 nM
C=C1/C(=C\C=C2/CCC[C@]3(C)[C@@H]([C@H](C)CCCC(C)(C)O)CC[C@@H]23)C[C@@H](O)C[C@@H]1O | – | – | – | – | 1640 | – | –
C=C1/C(=C\C=C2/CCC[C@@]3(C)[C@H]2CC[C@@H]3[C@@](C)(O)CC[C@@H](O)C(C)C)C[C@@H](O)C[C@@H]1O | 291 pg/mL | – | – | – | 2100 | 64.9 nM | 66.9 nM
C=C1CC[C@H](O)C/C1=C/C=C1\CCC[C@@]2(C)[C@H]1CC[C@@H]2[C@@](C)(O)CC[C@H](O)C(C)C | 923 pg/mL | 0.71 min⁻¹ | inactive | inactive | 1540 | – | –
C=C1/C(=C\C=C2/CCC[C@@]3(C)[C@H]2CC[C@@H]3[C@@](C)(O)CC[C@H](O)C(C)C)C[C@@H](O)C[C@@H]1O | 589 pg/mL | – | – | – | 1820 | 271 nM | 208 nM
